Test results taken from ChEMBL document CHEMBL4400551, “Discovery and lead optimisation of a potent, selective and orally bioavailable RARβ agonist for the potential treatment of nerve injury” (Bioorg Med Chem Lett, 2019).
Calls of active or inactive are those of the source. No cut-off for these calls is given here.

Columns and labels:
Mus musculus = organism: Mus musculus; assay: Selectivity ratio of EC50 for GAL4-fused mouse RARalpha LBD expressed in COS-7 cells to EC50 for GAL4-fused mouse RARbeta-LBD expressed in COS-7 cells; type: cell-based
Rattus norvegicus [1] = assay: Neuroprotective activity in avulsed rat model assessed as reduction in number of foot slips in a horizontal ladder by injured forelimb at 3 mg/kg, po administered every other day for 4 weeks; type: functional, organism-based
Summary of the method: (§1)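 Rats with avulsion injury given 3 mg/kg orally three times a week, every other day; sensory and locomotor function assessed. Mean of n = 8; two-way repeated-measures ANOVA with Tukey's post-hoc test.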

[2] = Fraction absorbed in Sprague-Dawley rat at 1 to 10 mg/kg, po by LC-MS/MS analysis; type: ADME, organism-based; conditions: in vivo, read-out: Fabs
Summary of the method: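 Rats: oral doses of 1, 3 and 10 mg/kg in 8% ethanol/92% PEG-400; iv reference 0.5 mg/kg in 4% DMSO, 38% PEG-400, 58% (0.9%) NaCl. Fraction absorbed is the mean over the three oral doses relative to the iv dose.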

[3] = Genotoxicity in Salmonella typhimurium TA1535 at 100 uM by Ames test; type: toxicity; conditions: salmonella enterica subsp. enterica serovar typhimurium
Summary of the method: (§2)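 Ames test in three bacterial strains.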

Salmonella typhimurium [4] = assay: Toxicity in Salmonella typhimurium TA1535 at 100 uM; type: organism-based; conditions: salmonella enterica subsp. enterica serovar typhimurium
Summary of the method: (§3)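 Bacterial cytotoxicity testing up to 100 μM.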

HepG2 = assay: Cytotoxicity against human HepG2 cells at 50 uM; type: cell-based; conditions: hepg2, 50 µM
Summary of the method: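 HepG2 cell toxicity assay; highest concentration tested 50 μM.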

Salmonella typhimurium [5] = assay: Toxicity in Salmonella typhimurium TA100 at 100 uM; type: organism-based; conditions: salmonella enterica subsp. enterica serovar typhimurium; summary of the method: as §3
Rattus norvegicus [6] = assay: Neuroprotective activity in avulsed rat model assessed as reduction in latency for time taken to sense and remove the tape from the paw of the lesioned forelimbs at 3 mg/kg, po administered every other day for 4 weeks; type: functional, organism-based; summary of the method: as §1
[7] = Drug uptake in Sprague-Dawley rat plasma at 1 to 10 mg/kg, po measured after 8 hrs by LC-MS/MS analysis; type: ADME, organism-based; conditions: in vivo
Summary of the method: (§4)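 Oral dosing to rats; brain tissue and plasma levels compared 8 h after dosing.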

[8] = Genotoxicity in Salmonella typhimurium TA100 at 100 uM by Ames test; type: toxicity; conditions: salmonella enterica subsp. enterica serovar typhimurium; summary of the method: as §2
CHO-K1 [9] = assay: Genotoxicity in CHOK1 cells in absence of S9 fraction by micronucleus test; type: toxicity, cell-based, Cricetulus griseus; conditions: chinese hamster
Summary of the method: (§5)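 In vitro micronucleus test in CHO-K1 cells, run both with and without S9.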

[10] = target: Voltage-gated inwardly rectifying potassium channel KCNH2 (Homo sapiens, UniProt Q12809); assay: Displacement of [3H]astemizole from human ERG at 10 uM
Voltage-gated inwardly rectifying potassium channel KCNH2, sequence (Q12809 whole entry): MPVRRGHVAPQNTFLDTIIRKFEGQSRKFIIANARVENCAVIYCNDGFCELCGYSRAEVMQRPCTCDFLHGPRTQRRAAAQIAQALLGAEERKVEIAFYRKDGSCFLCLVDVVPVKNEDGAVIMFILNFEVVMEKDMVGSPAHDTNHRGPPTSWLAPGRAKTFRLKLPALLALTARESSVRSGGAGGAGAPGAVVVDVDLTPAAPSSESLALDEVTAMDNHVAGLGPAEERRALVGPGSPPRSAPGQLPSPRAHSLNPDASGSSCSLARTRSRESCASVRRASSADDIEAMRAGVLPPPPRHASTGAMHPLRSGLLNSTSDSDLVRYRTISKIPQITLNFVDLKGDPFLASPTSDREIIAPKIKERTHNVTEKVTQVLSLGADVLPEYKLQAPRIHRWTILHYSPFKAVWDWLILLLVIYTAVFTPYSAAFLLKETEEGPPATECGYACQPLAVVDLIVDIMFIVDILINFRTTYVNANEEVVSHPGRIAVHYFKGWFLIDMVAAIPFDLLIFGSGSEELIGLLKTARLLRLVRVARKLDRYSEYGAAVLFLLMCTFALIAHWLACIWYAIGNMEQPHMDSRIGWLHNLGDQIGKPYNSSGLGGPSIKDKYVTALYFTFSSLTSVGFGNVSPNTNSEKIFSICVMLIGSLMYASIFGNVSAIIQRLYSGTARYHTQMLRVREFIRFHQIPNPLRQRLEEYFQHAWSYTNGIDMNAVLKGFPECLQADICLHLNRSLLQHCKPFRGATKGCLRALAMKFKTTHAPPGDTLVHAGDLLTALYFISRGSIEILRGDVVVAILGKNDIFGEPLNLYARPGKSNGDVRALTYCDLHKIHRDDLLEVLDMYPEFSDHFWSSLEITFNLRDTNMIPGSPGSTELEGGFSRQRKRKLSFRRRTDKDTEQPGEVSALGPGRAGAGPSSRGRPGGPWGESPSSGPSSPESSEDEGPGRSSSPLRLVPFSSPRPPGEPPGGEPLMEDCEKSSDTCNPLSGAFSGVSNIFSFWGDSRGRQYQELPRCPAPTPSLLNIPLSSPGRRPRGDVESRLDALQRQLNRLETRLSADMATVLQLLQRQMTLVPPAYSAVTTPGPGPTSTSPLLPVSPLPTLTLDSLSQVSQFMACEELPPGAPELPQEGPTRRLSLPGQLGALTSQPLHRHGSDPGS
Summary of the method: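 HERG channel binding assay at 10 μM.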

CHO-K1 [11] = assay: Genotoxicity in CHOK1 cells in presence of S9 fraction by micronucleus test; type: toxicity, cell-based, Cricetulus griseus; conditions: chinese hamster; summary of the method: as §5
CHO-MG = assay: Agonist activity at RARbeta in CHO-MG cells assessed as increase in neurite length after 24 hrs by immunostaining based assay; type: cell-based; conditions: Cricetulus griseus
Summary of the method: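 Cerebellar neurons cultured on a CHO-MAG cell monolayer; 24 hr exposure to vehicle or agonist at 1×10^-8 – 1×10^-6 M. Neurite outgrowth read by immunostaining and neurite length quantification; means of 3 independent experiments; Student's t-test, vehicle versus highest dose.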

Salmonella typhimurium [12] = assay: Toxicity in Salmonella typhimurium TA98 at 100 uM; type: organism-based; conditions: salmonella enterica subsp. enterica serovar typhimurium; summary of the method: as §3
[13] = Drug uptake in Sprague-Dawley rat brain at 1 to 10 mg/kg, po measured after 8 hrs by LC-MS/MS analysis; type: ADME, organism-based; conditions: in vivo; summary of the method: as §4
[14] = Genotoxicity in Salmonella typhimurium TA98 at 100 uM by Ames test; type: toxicity; conditions: salmonella enterica subsp. enterica serovar typhimurium; summary of the method: as §2
[15] = target: T1, Retinoic acid receptor gamma (Mus musculus, UniProt P18911); assay: Transactivation of GAL4-fused mouse RARgamma-LBD expressed in COS-7 cells after 24 hrs by bright-Glo reagent based assay; type: cell-based
T1 sequence (P18911 whole entry): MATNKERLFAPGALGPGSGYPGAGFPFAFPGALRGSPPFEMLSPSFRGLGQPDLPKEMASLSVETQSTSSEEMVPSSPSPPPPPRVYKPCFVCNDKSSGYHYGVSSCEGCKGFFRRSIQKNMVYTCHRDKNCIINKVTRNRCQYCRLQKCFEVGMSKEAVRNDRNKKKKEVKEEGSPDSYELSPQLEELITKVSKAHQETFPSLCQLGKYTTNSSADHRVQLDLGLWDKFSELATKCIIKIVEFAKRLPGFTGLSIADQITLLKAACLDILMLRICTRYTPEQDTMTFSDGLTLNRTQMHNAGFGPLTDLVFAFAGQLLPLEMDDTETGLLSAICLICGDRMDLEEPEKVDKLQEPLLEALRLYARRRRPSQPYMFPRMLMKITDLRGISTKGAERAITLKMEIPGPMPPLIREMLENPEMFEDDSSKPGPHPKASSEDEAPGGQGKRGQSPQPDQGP
Summary of the method: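 Transactivation assays with mouse RAR α, β and γ ligand binding domains; values usually from three separate experiments, with error about 20% of the mean.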

SMILES	Ratio EC50 (Mus musculus)	EC50 [15] [nM]	other results
Cc1cc(-c2noc(-c3cc4c(C)ccc(C)c4o3)n2)ccc1C(=O)O	6.4		
Cc1ccc(C)c2oc(-c3nc(-c4ccc(C(=O)O)cc4)no3)cc12	13		Activity (Rattus norvegicus [1]): Active; Fa [2]: 80%; Activity [3]: Non-Toxic; Activity (Salmonella typhimurium [4]): Non-Toxic; Activity (HepG2): Non-Toxic; Activity (Salmonella typhimurium [5]): Non-Toxic; Activity (Rattus norvegicus [6]): Active; Drug uptake [7]: Active; Activity [8]: Non-Toxic; Activity (CHO-K1 [9]): Non-Toxic; inhibition (INH) [10]: Not Active; Activity (CHO-K1 [11]): Non-Toxic; Activity (CHO-MG): Dose-dependent effect; Activity (Salmonella typhimurium [12]): Non-Toxic; Drug uptake [13]: Active; Activity [14]: Non-Toxic
CCOc1c(Cl)cc(-c2noc(-c3ccc(C(=O)O)cc3)n2)cc1Cl		5.4	
Cc1ccc(C)c2oc(-c3nc(-c4ccc(C(=O)O)c(F)c4)no3)cc12	7.3		
CCOc1c(Cl)cc(C(=O)Nc2ccc(C(=O)O)cc2)cc1Cl		30000	
CCOc1c(Cl)cc(-c2nnc(-c3ccc(C(=O)O)cc3)o2)cc1Cl		150	
CC(C)(C)c1cc(-c2nc(-c3ccc(C(=O)O)cc3)no2)cc(C(C)(C)C)c1	2.8		
CCCCOCCOc1nc(-c2ccc(C(=O)O)c(F)c2)sc1C	5.8		
CC1(C)CCC(C)(C)c2cc(-c3nc(-c4ccc(C(=O)O)cc4)no3)ccc21	17		
O=C(O)c1ccc(-c2noc(-c3cc4c(C(F)(F)F)ccc(F)c4o3)n2)cc1	7.6		
CCOc1c(Cl)cc(-c2cnc(-c3ccc(C(=O)O)cc3)o2)cc1Cl		45	
Cc1cc(C(=O)O)ccc1-c1noc(-c2cc3c(C)ccc(C)c3o2)n1	13		
Cc1ccc(C)c2oc(-c3nc(-c4ccc(C(=O)O)cc4)no3)nc12	10		
Cc1ccc(C)c2sc(-c3nc(-c4ccc(C(=O)O)cc4)no3)cc12	9		
Cc1ccc(C)c2oc(-c3nc(-c4ccc(C(=O)O)cc4F)no3)cc12	5.5		
CCOc1c(Cl)cc(-c2csc(-c3ccc(C(=O)O)cc3)n2)cc1Cl		160	
